# Measured values reported in publication PMC5797940 (Nature, 2013).
# How the values were obtained:
# FRα = details: O4 replaced by an amino group; cited from earlier work
# reduced folate carrier = details: folate-binding affinity of reduced folate carrier; cited from earlier work
# [1] = tested on: FRα Y175, K136 and R106 alanine mutants; assay: saturation radioligand-binding assay, FRα Y175, K136 and R106 mutants; parameters: species or system human; details: mutations of Y175, K136 and R106 (bond lengths ≥3.1 Å)
# Method in brief: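 Human FRα alanine mutants made by site-directed mutagenesis, expressed as Fc fusions in transiently transfected HEK293 cells and Ni-NTA purified. 40 nM protein captured on protein G wells (25 mM Tris pH 8.0, 150 mM NaCl, 0.1% Triton X-100) for 40 min. Ligand stripped at pH 3.5 for 1 min. Then 40 min with varied [³H]-folic acid, two washes, scintillation counting. Kd by nonlinear regression, as fold versus wild type.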
# human FRα = human FRα (Homo sapiens, UniProt P15328); assay: saturation radioligand-binding assay with [^3H]-folic acid, wild-type FRα–Fc; details: fully glycosylated FRα–Fc
# Chain of human FRα (P15328 23-234): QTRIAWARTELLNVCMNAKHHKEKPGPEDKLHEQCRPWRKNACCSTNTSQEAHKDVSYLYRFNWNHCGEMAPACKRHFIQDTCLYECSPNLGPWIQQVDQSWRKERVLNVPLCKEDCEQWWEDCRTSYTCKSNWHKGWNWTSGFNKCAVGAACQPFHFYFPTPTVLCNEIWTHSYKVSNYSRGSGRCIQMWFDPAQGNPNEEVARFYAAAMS
structure (smiles),measurement,setting,value
Nc1nc(N)c2nc(CNc3ccc(C(=O)N[C@@H](CCC(=O)O)C(=O)O)cc3)cnc2n1 [aminopterin],affinity for FRα compared with folic acid,FRα,reduced affinity
Nc1nc(=O)c2nc(CNc3ccc(C(=O)N[C@@H](CCC(=O)O)C(=O)O)cc3)cnc2[nH]1 [folate],Km,reduced folate carrier,1 to 10 µM
Nc1nc(=O)c2nc(CNc3ccc(C(=O)N[C@@H](CCC(=O)O)C(=O)O)cc3)cnc2[nH]1 [folic acid],effect of the mutation on folic acid binding,[1],little effect
same,folic acid-binding affinity compared with the deglycosylated protein,human FRα,similar
CN(Cc1cnc2nc(N)nc(N)c2n1)c1ccc(C(=O)N[C@@H](CCC(=O)O)C(=O)O)cc1 [methotrexate],affinity for FRα compared with folic acid,FRα,reduced affinity
